In ChEMBL document CHEMBL1132487, “Structure-activity studies of cerulenin analogues as protein palmitoylation inhibitors” (J Med Chem, 1999):

Assays:
[1] = target: Fatty acid synthase (Homo sapiens) (UniProt P49327); test: Inhibition of fatty acid synthase at a concentration of 150 (uM)
Procedure, shortened: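 Fatty acid synthase partially purified from HL-60 human promyelocytic leukemia cells. Lysate incubated with compound (150 μM), then activity read as rate of NADPH oxidation in presence of acetyl-CoA and malonyl-CoA. Percent inhibition reported as mean ± SEM, at least two experiments.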

[2] = organism: Homo sapiens; test: The compound was tested for the inhibition of p21 palmitoylation at a concentration of 5(ug/mL); format: functional
Procedure, shortened: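 T24 human bladder carcinoma cells seeded at ~25% confluency in 60 mm dishes, attached overnight; treated 4 h with 5 μg/mL compound, then 2 h [³H]palmitate (100–200 μCi/mL). Lysed in PBS-TDS, protein-normalized (100–300 μg), immunoprecipitated with Y13-259 anti-Ras plus Protein G agarose, washed; pellet radioactivity counted. Percent inhibition of p21 palmitoylation vs untreated controls; six experiments, mean ± SEM.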

[3] = test system: T-24; test: Inhibition of human T24 cell proliferation; format: functional, cell-based
Procedure, shortened: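 T24 human bladder carcinoma cells (H-[Val12]-ras overexpressing) in RPMI-1640 with 10% FBS, seeded at 10% confluency, allowed 24 h attachment, then exposed to varying concentrations up to 50 μg/mL for 72 h. Surviving cells measured by sulforhodamine B staining (MTS also used). IC50 vs untreated controls, mean ± SEM of at least three experiments.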

[4] = organism: Homo sapiens; test: Inhibition of p21 palmitoylation at a concentration of 10(ug/ml); format: functional
Procedure, shortened: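 T24 cells seeded at ~25% confluency and attached overnight, treated 4 h with compound at 10 μg/mL, then labelled 2 h with [3H]palmitate (100–200 μCi/mL). Lysates in PBS-TDS, protein-normalized (100–300 μg), immunoprecipitated with Y13-259 anti-Ras antibody and Protein G agarose. Pellet radioactivity counted by scintillation. Percent inhibition vs untreated controls, one or two experiments.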

Fatty acid synthase (Homo sapiens), sequence (P49327 whole entry, looked up): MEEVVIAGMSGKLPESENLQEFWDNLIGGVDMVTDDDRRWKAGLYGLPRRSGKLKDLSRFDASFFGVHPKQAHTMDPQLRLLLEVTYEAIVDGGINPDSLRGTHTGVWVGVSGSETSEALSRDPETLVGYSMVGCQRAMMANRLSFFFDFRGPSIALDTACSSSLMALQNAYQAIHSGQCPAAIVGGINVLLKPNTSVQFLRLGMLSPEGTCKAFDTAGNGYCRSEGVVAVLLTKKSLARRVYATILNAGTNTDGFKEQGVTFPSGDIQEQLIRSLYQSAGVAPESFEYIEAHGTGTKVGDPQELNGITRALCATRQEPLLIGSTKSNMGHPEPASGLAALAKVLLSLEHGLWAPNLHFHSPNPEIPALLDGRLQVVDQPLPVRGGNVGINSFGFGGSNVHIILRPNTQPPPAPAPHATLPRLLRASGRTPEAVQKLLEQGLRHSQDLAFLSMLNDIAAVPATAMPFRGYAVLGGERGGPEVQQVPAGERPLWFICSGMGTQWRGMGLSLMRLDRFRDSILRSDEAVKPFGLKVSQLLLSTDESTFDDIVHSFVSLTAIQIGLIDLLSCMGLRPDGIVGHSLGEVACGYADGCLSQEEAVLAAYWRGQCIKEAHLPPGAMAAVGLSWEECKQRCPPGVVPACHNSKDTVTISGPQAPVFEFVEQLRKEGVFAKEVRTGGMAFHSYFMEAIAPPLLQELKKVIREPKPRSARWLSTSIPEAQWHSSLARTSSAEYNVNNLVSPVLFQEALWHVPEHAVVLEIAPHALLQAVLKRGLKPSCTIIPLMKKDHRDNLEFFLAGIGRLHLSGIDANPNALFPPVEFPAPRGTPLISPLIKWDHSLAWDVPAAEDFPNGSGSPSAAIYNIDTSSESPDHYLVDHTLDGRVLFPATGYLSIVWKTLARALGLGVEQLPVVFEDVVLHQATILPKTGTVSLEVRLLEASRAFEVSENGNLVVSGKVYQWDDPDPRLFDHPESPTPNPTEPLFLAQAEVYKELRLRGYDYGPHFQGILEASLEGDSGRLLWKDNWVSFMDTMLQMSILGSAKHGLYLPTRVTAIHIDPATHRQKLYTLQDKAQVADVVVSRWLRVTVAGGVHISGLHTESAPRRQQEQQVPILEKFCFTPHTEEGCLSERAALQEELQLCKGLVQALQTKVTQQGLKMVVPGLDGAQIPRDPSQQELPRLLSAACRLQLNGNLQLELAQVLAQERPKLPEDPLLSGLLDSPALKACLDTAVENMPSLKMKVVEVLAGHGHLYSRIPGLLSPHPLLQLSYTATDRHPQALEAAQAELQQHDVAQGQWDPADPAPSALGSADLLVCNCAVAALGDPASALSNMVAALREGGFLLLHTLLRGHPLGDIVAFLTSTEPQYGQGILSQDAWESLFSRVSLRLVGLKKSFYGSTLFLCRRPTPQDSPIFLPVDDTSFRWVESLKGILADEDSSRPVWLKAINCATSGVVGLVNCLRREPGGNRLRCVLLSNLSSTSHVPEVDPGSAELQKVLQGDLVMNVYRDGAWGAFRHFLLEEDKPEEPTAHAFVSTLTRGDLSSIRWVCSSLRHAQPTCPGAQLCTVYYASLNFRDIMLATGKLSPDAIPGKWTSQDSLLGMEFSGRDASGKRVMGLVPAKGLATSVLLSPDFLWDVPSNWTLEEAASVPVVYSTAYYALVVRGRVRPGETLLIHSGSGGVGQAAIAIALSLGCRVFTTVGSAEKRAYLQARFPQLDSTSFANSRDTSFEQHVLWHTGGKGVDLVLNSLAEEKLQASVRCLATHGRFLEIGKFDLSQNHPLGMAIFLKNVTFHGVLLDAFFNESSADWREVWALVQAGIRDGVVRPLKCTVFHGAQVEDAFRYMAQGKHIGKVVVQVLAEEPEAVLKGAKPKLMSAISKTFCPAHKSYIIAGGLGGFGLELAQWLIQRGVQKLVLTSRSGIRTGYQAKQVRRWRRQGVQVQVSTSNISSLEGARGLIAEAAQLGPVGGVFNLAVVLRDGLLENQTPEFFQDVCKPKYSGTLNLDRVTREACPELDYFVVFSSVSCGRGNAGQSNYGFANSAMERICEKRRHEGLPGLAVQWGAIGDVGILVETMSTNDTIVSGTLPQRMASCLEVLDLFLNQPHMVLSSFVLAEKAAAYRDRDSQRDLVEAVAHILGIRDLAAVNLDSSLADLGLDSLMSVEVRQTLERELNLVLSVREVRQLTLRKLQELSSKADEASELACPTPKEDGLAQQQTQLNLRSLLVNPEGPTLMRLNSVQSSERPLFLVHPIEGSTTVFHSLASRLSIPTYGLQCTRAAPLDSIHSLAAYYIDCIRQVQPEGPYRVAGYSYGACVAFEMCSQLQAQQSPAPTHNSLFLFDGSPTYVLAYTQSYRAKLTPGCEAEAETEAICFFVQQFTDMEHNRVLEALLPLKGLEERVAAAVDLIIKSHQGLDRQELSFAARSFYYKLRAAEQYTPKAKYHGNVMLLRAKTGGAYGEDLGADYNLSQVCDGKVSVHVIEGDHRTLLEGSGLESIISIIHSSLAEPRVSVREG

SMILES | inhibition [1] [%] | inhibition [2] [%] | IC50 [3] [µM] | inhibition [4] [%]
C/C=C/C/C=C/CCC(=O)[C@H]1O[C@H]1C(N)=O [CERULENIN] | 96 | 48 | 17 | 
CCCCCCCCCC1OC(=O)[C@@H]2O[C@H]12 (some centres undefined) | 40 |  | > 220 | 33
CCCCCCCCC1OC(=O)[C@@H]2O[C@H]12 (some centres undefined) | 75 |  | > 240 | 32
CCCCCCCCCC(O)[C@H]1O[C@H]1C(N)=O (some centres undefined) | 5 |  | > 200 | 27
CCCCCCCCCCCC1OC(=O)[C@@H]2O[C@H]12 (some centres undefined) | 4 |  | > 200 | 19
CCCCCCCCC(O)[C@H]1O[C@H]1C(N)=O (some centres undefined) | 4 |  | > 220 | 16
CCCCCCCCCCCCCCCC(O)[C@H]1O[C@H]1C(=O)N(C)C (some centres undefined) | 0 |  | 62 | 0
CCCCCCCCCCCCCCCC1OC(=O)[C@@H]2O[C@H]12 (some centres undefined) | 0 |  | 140 | 35
CCCCCCCCCC(O)[C@H]1O[C@H]1C(=O)N(C)C (some centres undefined) | 0 |  | 220 | 0
CCCCCCCCCCCCCCCC(=O)[C@H]1O[C@H]1C(=O)N(C)C | 0 |  | 40 | 31
CCCCCCCCCCCCCCCCCC1OC(=O)[C@@H]2O[C@H]12 (some centres undefined) | 5 |  | > 150 | 45
CCCCCCCCCCCC(=O)[C@H]1O[C@H]1C(=O)N(C)C | 5 |  | 49 | 10
CCCCCCCCCCCCCC(O)[C@H]1O[C@H]1C(=O)N(C)C (some centres undefined) | 5 |  | 69 | 16
CCCCCCCCCC(=O)[C@H]1O[C@H]1C(N)=O | 92 |  | 7 | 63
NC(=O)[C@H]1O[C@H]1C(=O)c1ccccc1 | 85 |  | 15 | 22
CCCCCCCCC(=O)[C@H]1O[C@H]1C(=O)N(C)C | 1 |  | 140 | 0
CCCCCCCCCCCCCCCCCC(O)[C@H]1O[C@H]1C(N)=O (some centres undefined) | 0 |  | > 140 | 3

SMILES | inhibition [1] [%] | inhibition [2] [%] | IC50 [3] [µM] | inhibition [4] [%]
CCCCCCCCCCCC(O)[C@H]1O[C@H]1C(N)=O (some centres undefined) | 6 |  | 130 | 29
CCCCCCCCCCCC(=O)[C@H]1O[C@H]1C(N)=O | 44 |  | 20 | 40
CN(C)C(=O)[C@H]1O[C@H]1C(=O)c1ccccc1 | 3 |  | 29 | 59
CCCCCCCCCCCCCC(O)[C@H]1O[C@H]1C(N)=O (some centres undefined) | 3 |  | 110 | 34
CCCCCCCCCCCCCC(=O)[C@H]1O[C@H]1C(N)=O | 0 |  | 13 | 47
CCCCCCCCCCCCCCCC(O)[C@H]1O[C@H]1C(N)=O (some centres undefined) | 10 |  | 190 | 40
CCCCCCCCCCCC(O)[C@H]1O[C@H]1C(=O)N(C)C (some centres undefined) | 9 |  | 95 | 0
CCCCCCCCCCCCCCCC(=O)[C@H]1O[C@H]1C(N)=O | 2 |  | 12 | 67
CCCCCCCCCCCCCCCCCC(O)[C@H]1O[C@H]1C(=O)N(C)C (some centres undefined) | 3 |  | 52 | 0
CCCCCCCCCCCCCCCCCC(=O)[C@H]1O[C@H]1C(=O)N(C)C | 0 |  | 34 | 21
CCCCCCCCC(O)[C@H]1O[C@H]1C(=O)N(C)C (some centres undefined) | 0 |  | > 190 | 9
CCCCCCCCC(=O)[C@H]1O[C@H]1C(N)=O | 74 |  | 27 | 42
CCCCCCCCCCCCCCCCCC(=O)[C@H]1O[C@H]1C(N)=O | 0 |  | 17 | 28
CCCCCCCCCC(=O)[C@H]1O[C@H]1C(=O)N(C)C | 2 |  | 77 | 17
CCCCCCCCCCCCCC(=O)[C@H]1O[C@H]1C(=O)N(C)C | 2 |  | 40 | 0
CCCCCCCCCCCCCC1OC(=O)[C@@H]2O[C@H]12 (some centres undefined) | 0 |  | > 180 | 2
